Measured values of several laboratories.
Each line is one published result; the experiments were not run side by side.
Target: RAC-alpha serine/threonine-protein kinase (AKT1, Homo sapiens, UniProt P31749)

CCCS(=O)(=O)Nc1ccc(F)c(C(=O)c2c[nH]c3ncc(-c4ccc(Cl)cc4)cc23)c1F — inhibition (enzyme activity, inhibitor; 1 µM): < 20%
O=C(Nc1cnn(-c2csc(C(=O)NC3COC3)c2)c1)Nc1c(F)cccc1Cl — remaining activity (enzyme activity, inhibitor; 5 µM): 105%
CN(C)C1CCN(CC#Cc2nn(C3CCCC3)c3nc(NCc4ccccc4)ncc23)C1 (stereo not shown) — inhibition (enzyme activity, inhibitor, FRET; 0.1 µM): 4%
COc1cc(/C=C/C(=O)CC(=O)/C=C/c2ccc(O)c(OC)c2)ccc1O — activity vs control (enzyme activity, inhibitor; 1 µM): 102%
O=C1NC(=O)c2cc(Nc3ccc(F)cc3)c(Nc3ccc(F)cc3)cc21 — remaining signal (cell-free assay; 0.5 µM): 94.8%
COc1cc(Cl)c(C(=O)N[C@@H](CN[C@H]2CC[C@@H](N)CC2)Cc2ccc(C#N)cc2)cc1-c1ccc(CN[C@H](C)c2ccc(C)cc2)o1 — remaining activity (enzyme activity, inhibitor; 1 µM): 85%
Cn1cncc1C1=CN(c2ncnc3[nH]cnc23)CCS1 — inhibition (enzyme activity, inhibitor, radiometric; 2 µM): 83.7%
Oc1ccc(-c2nc(-c3ccncc3)c(-c3ccc(F)cc3)[nH]2)cc1 — remaining signal (cell-free assay; 0.5 µM): 101%
COc1cc(F)ccc1-c1ncnc(Nc2cccc(C[S@](C)(=N)=O)c2)n1 — activity vs control (enzyme activity, inhibitor; 10 µM): 108%
Nc1ncnc2occ(-c3ccc(NC(=O)Nc4cc(C(F)(F)F)ccc4F)cc3)c12 — remaining signal (cell-free assay, inhibitor; 20 µM): 100%
Nc1c(C(=O)NCc2ccc(C(=O)NCCCC3CCCCC3)cc2)cnn1-c1ccccc1 — remaining binding (cell-free assay, competition with immobilised ligand; 0.1 µM): 100%
CCN(CC)CCNC(=O)c1c(C)[nH]c(/C=C2\C(=O)Nc3ccc(F)cc32)c1C — remaining signal (cell-free assay; 0.5 µM): 105%
COc1cc(Nc2cnc(C#N)c(O[C@H](C)CN(C)C)n2)ncc1-c1cnn(C)c1 — remaining activity (enzyme activity, inhibitor, radiometric; 10 µM): 87%
FC(F)(F)Oc1cccc(-c2cnc3ccc(-c4ccncc4)nn23)c1 — activity vs control (enzyme activity, inhibitor, radiometric; 5 µM): 104%
C=CC(=O)Nc1cc(Nc2nccc(Nc3cc(Cl)c(F)cc3C(C)(C)O)n2)c(OC)cc1N1CC[C@@H](N(C)C)C1 — inhibition (enzyme activity, inhibitor; 1 µM): -5%
Cn1cnc(Br)c1C1=CN(c2ncnc3[nH]cnc23)CCS1 — inhibition (enzyme activity, inhibitor, radiometric; 50 nM): 26.5%
Cc1nc(C2CCN(C(=O)c3ccc(OC(F)(F)F)cc3N)CC2)c2ncc(N3CCN(C)CC3)cc2n1 — remaining binding (cell-free assay, competition with immobilised ligand; 1 µM): 100%
FC(F)c1nc2ccccc2n1-c1nc(N2CCOCC2)nc(N2CCOCC2)n1 — remaining activity (enzyme activity, inhibitor; 10 µM): 123%
Cc1ccc(Nc2nccc(N(C)c3ccc4c(C)n(C)nc4c3)n2)cc1S(N)(=O)=O — inhibition (enzyme activity, inhibitor; 10 µM): 6%
CC(C)(C)C(=O)c1sc(NC2CCCCC2)nc1N — remaining activity (enzyme activity, inhibitor; 10 µM): 90%
CNC(=O)Nc1ccc2c(c1)[C@@]1(CC2)OC(=O)N(CC(=O)N(Cc2ccc(F)cc2)[C@@H](C)C(F)(F)F)C1=O — remaining binding (cell-free assay, competition with immobilised ligand; 1 µM): 77%
CNC(=O)c1cc(Oc2ccc(NC(=O)Nc3ccc(Cl)c(C(F)(F)F)c3)cc2)ccn1 — inhibition (enzyme activity, inhibitor; 0.3 µM): -6%
N#CCCc1ccc2c(c1)-c1[nH]c3ccc([N+](=O)[O-])cc3c1CC(=O)N2 — remaining signal (cell-free assay; 0.5 µM): 111%
Nc1nc(Nc2ccccc2)sc1C(=O)c1c(F)cccc1F — remaining activity (enzyme activity, inhibitor; 10 µM): 84%
CCCOc1ccc(OC)c(F)c1C(=O)c1ccc(C(=O)N[C@@H]2CNC[C@H]2NC(=O)c2ccc3[nH]ncc3c2)cc1 — remaining activity (enzyme activity, inhibitor; 10 µM): 20%
C[C@@H]1CN(c2cc(-c3nn(C)c4ccc(OC5(C)CC5)cc34)ncn2)C[C@H](C)O1 — remaining binding (cell-free assay, competition with immobilised ligand; 1 µM): 100%
O=C(CSc1nc2nccnc2c(=O)n1CCc1ccccc1)Nc1nccs1 — inhibition (enzyme activity, inhibitor; 10 µM): 4%
CSc1nc(C)c(-c2ccnc(Nc3ccc(N4CCOCC4)cc3)c2)[nH]1 — inhibition (enzyme activity, inhibitor; 10 µM): -2.9%
COc1cc2ncnc(Nc3ccc(Oc4ccccc4)c(C)c3C)c2cc1OC — inhibition (enzyme activity, inhibitor; 1 µM): 2%
CCc1ccccc1C(=O)Nc1n[nH]c2c(C)c(F)c(C3C(C#N)=C(C)N(C)C(C)=C3C#N)cc12 — remaining binding (cell-free assay, competition with immobilised ligand; 1 µM): 75%
CNc1cccc2cc(C(=O)Nc3ccc(C(=O)O)cc3)c(=O)[nH]c12 — inhibition (enzyme activity, inhibitor; 10 µM): 2.2%
CNC(=O)Nc1ccc2c(c1)CC[C@@]21OC(=O)N(CC(=O)N(Cc2ccc(F)cc2)[C@@H](C)C(F)(F)F)C1=O — remaining binding (cell-free assay, competition with immobilised ligand; 1 µM): 91%
Cc1cnc(NC2CCOCC2)nc1-n1cnc(C(=O)NC(CN)c2cc(F)cc(Cl)c2)c1 (stereo not shown) — remaining activity (enzyme activity, inhibitor, radiometric; 1 µM): 89%
COCCOc1nc(-c2ccc(Cl)nc2)nc2c1CN(C(=O)c1ncn3ccccc13)CC2 — remaining binding (cell-free assay, competition with immobilised ligand; 0.1 µM): 82%
Cn1c(=O)n(-c2ccc(C(C)(C)C#N)cc2)c2c3cc(-c4cnc5ccccc5c4)ccc3ncc21 — remaining activity (enzyme activity, inhibitor; 10 µM): 126%
CN(C)C(=O)Cn1cc(-c2nc([C@@](C)(c3ccc(-c4cnc(N)nc4)cc3)C3CC3)no2)cn1 — remaining binding (cell-free assay, competition with immobilised ligand; 1 µM): 94%
Nc1nc(Nc2ccc(S(N)(=O)=O)cc2)nn1C(=O)c1c(F)cccc1F — remaining signal (cell-free assay; 0.5 µM): 120%
